Measured values taken from PubChem BioAssay AID1040 (The Scripps Research Institute Molecular Screening Center, 2008).
The whole screen tested about 200,000 compounds, of which about 2,000 (1%) were called active. This is one part of a sample in which actives are shown more often than they occur.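 How the source made its calls: active means inhibition above the campaign mean inhibition of all tested compounds plus 3 SD (cut at about 20% in these data); inactive means the rest.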

What follows are molecules tested against Neuropeptide Y receptor type 1 (Homo sapiens) (UniProt P25929) (assay: blockers of human neuropeptide Y Y1 receptor – cell-based, primary screen (AID 1040;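 further: 0% = DMSO wells given NPY plus isoproterenol and 100% = isoproterenol alone without NPY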)). Conditions: HEK293-CNG Y1 cells, membrane potential fluorescence; at 3.6 µM; hits give high values; NPY at EC95, then isoproterenol.
Neuropeptide Y receptor type 1 (Homo sapiens), sequence (P25929 whole entry, looked up): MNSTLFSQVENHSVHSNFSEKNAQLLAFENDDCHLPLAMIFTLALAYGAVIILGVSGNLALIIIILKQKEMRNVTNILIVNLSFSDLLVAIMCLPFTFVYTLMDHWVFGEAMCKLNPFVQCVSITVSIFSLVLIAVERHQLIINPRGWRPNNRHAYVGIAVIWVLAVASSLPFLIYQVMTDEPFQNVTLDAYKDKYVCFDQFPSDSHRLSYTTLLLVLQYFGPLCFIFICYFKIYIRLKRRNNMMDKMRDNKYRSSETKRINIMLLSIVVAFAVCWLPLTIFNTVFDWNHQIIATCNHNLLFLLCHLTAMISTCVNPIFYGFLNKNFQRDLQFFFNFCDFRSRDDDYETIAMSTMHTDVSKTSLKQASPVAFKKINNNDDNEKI
Procedure, shortened: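 Material: HEK293 cells co-expressing NPY Y1 receptor and cyclic-nucleotide gated channel. Timing: compound incubation 1 h at room temperature, readout 45 min post-stimulation. Signal: fluorescence, membrane potential probe.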
In the case of `CCOC1CCCCC1NS(=O)(=O)c1ccc(Cl)cc1` (configuration not stated), the inhibition was 21.4% (active). With `COc1ccc(CC(=O)Nc2ccccc2NC(=O)c2ccco2)cc1OC` the inhibition was 0.93% (inactive). `CCCCc1c(O)nc2n(c1=O)CCS2` was tested, and the inhibition was 20.6% (active). In the case of `O=C(NCCc1ccc2c(c1)OCCO2)c1cc2ccccc2o1`, the inhibition was 21.4% (active). For `C/C(=C\c1ccccc1)C1NC(=O)c2c(sc3c2CCCC3)N1` (configuration not stated), the inhibition was -4.04% (inactive). With `COC(=O)c1ccc(C(NC(=O)OCc2ccccc2)/C(C)=C/[C@@H](C)C(=O)NCc2ccc(OC)c(OC)c2)cc1` (some centres not stated) the inhibition was 21.5% (active). In the case of `CN1CCNC(=O)C1CC(=O)NCCC1=CCCCC1` (configuration not stated), the inhibition was 1.21% (inactive). In the case of `O=C(O)CCC(=O)Nc1nc2ccc([N+](=O)[O-])cc2s1`, the inhibition was -1.24% (inactive). In the case of `Cc1nc([N+](=O)[O-])c(NCCCO)n1Cc1ccccc1`, the inhibition was -2.13% (inactive). `COc1cc(NC(=S)N2CCCC(C)C2)cc(OC)c1OC` (configuration not stated) was tested, and the inhibition was -1.31% (inactive). With `CSCC[C@H](NC(=O)OC(C)(C)C)C(=O)N/N=C/c1cc2ccc(C)cc2nc1Cl` the inhibition was -2.75% (inactive). `Cc1ccc(NC(=O)C(=O)NCC2CCN(C(=O)c3cccc([N+](=O)[O-])c3)CC2)cc1` was tested, and the inhibition was -1.84% (inactive). In the case of `Cc1cc(C)c(OCCN2CC(C)OC(C)C2)c(Br)c1` (configuration not stated), the inhibition was 9.03% (inactive). In the case of `CCOC(=O)c1cnn(Cc2ccccc2Cl)c1N`, the inhibition was -2.37% (inactive). For `CNC(=O)COC(=O)c1cc(-c2ccc(OC)cc2)nc2ccccc12`, the inhibition was 3.85% (inactive). With `Fc1ccc2nc(-c3ccccc3)nc(SCc3nnc(-c4ccccc4)o3)c2c1` the inhibition was 2.58% (inactive). `Cc1cccc(C)c1OCC(O)CN1CCCCC1` (configuration not stated) was tested, and the inhibition was 6.39% (inactive). `CCOC(=O)c1[nH]c2c(c1C)C(=O)CC(c1ccc(N(C)C)cc1)C2` (configuration not stated) was tested, and the inhibition was 6.58% (inactive). With `CCN1CCN(C(C(=O)NC2CCCC2)c2cc3c(cc2[N+](=O)[O-])OCO3)CC1` (configuration not stated) the inhibition was -0.35% (inactive). `c1ccc(-c2cc(N3CCCCC3)c3ccccc3n2)cc1` was tested, and the inhibition was 15.9% (inactive). In the case of `COc1ccccc1N(C(=O)Cn1nnc2ccccc21)C(C(=O)NCc1ccco1)c1ccc(C)o1` (configuration not stated), the inhibition was 21.5% (active). `COC(=O)c1ccc(/C=N/OCC(=O)Nc2cc(F)ccc2F)cc1` was tested, and the inhibition was 11.1% (inactive). `OC(COCCC12CC3CC(CC(C3)C1)C2)CN1CCCCC1` (configuration not stated) was tested, and the inhibition was 26.9% (active). For `Cc1cccc2cc(CN(Cc3cccs3)C(=S)NCc3ccco3)c(=O)[nH]c12`, the inhibition was -4.05% (inactive). `O=c1[nH]c2ccccc2s1` was tested, and the inhibition was 1.2% (inactive). In the case of `CCOC(=O)/C(=N\Nc1ccccc1Cl)N(C)C1CCS(=O)(=O)C1` (configuration not stated), the inhibition was -1.74% (inactive). `CCOC(=O)c1nn(-c2cccc(C)c2)cc1C(=O)c1ccccc1` was tested, and the inhibition was 22% (active). `CC1(C)OC(=O)C(=CNC(CO)C(=O)O)C(=O)O1` (configuration not stated) was tested, and the inhibition was 0.88% (inactive). For `CN(C)CCNC(=O)/C(=C/c1cccc([N+](=O)[O-])c1)NC(=O)c1ccccc1`, the inhibition was 2.65% (inactive). For `NC(N)=N/N=C/c1ccc(Cl)c([N+](=O)[O-])c1`, the inhibition was 3.89% (inactive). `CCOC(=O)C1CCCN(C(=O)c2cccc(S(=O)(=O)N3CCOCC3)c2)C1` (configuration not stated) was tested, and the inhibition was -0.08% (inactive). For `CC(Oc1ccc(Cl)cc1)C(=O)OCC(=O)Nc1ncc(Cl)cc1Cl` (configuration not stated), the inhibition was 2.64% (inactive). For `COc1ccc(CCNc2nc(-c3cccc(NC(C)=O)c3)cs2)cc1OC`, the inhibition was 6.08% (inactive). For `NC(=O)c1ccc(NC(=O)COC(=O)C(Cc2ccccc2)NC(=O)c2ccccc2)cc1` (configuration not stated), the inhibition was 4.77% (inactive). With `COc1cc(OC)c(C(=O)Nc2ccccc2-c2ccccc2)cc1OC` the inhibition was 2.51% (inactive). With `COc1cc(NC(=O)c2cc([N+](=O)[O-])ccc2Br)ccc1NC(=O)c1ccco1` the inhibition was 30.1% (active). With `Cc1ccc(OCC(=O)N/N=C\c2ccco2)c(C)c1` the inhibition was 7.4% (inactive). `Cc1cccc(-c2ncc(CN3CCC(CO)(CCCc4ccccc4)CC3)cn2)c1` was tested, and the inhibition was 4.93% (inactive). For `COc1ccc(C(=O)Nc2ccc(F)cc2F)cc1`, the inhibition was 6.11% (inactive). `CC(=O)c1cccc(CN2CCC(CO)(Cc3ccccc3)CC2)c1` was tested, and the inhibition was 2.21% (inactive). With `Cc1nc(-c2ccccc2)sc1C(=O)/C=C/c1ccccc1` the inhibition was 21.8% (active). With `COc1cc(OC)cc(-c2nnc(SCC(=O)Nc3ccc(C(=O)O)cc3)s2)c1` the inhibition was -5.61% (inactive). For `O=C(CN1CCN(c2ncc(C(F)(F)F)cc2Cl)CC1)Nc1ccc2c(c1)OCO2`, the inhibition was 23.8% (active). With `O=C(NCCNc1ccc([N+](=O)[O-])cc1)c1cccc2c(Br)cccc12` the inhibition was 10.2% (inactive). With `Cc1ccc(C(=O)NCC(=O)O)s1` the inhibition was -2.04% (inactive). In the case of `Cc1ccc(OCC(=O)N/N=C/c2ccncc2)cc1`, the inhibition was 0.98% (inactive). With `CCOc1ccc(CCNC(=O)C2=C(C)C(=O)OC23CCC(C)CC3)cc1OCC` (configuration not stated) the inhibition was 8.46% (inactive). In the case of `COC(=O)COc1cccc2c(=O)n(CC(=O)NCCc3ccc(OC)c(OC)c3)ccc12`, the inhibition was -1.97% (inactive). For `COc1ccc(C2Nc3ccccc3C(=O)N2c2ccc(F)cc2)cc1Cn1nnc2ccccc21` (configuration not stated), the inhibition was -0.97% (inactive). With `O=C(c1ccc(Cl)cc1)c1ccc(OCC(O)CN2CCCCC2)cc1` (configuration not stated) the inhibition was 6.02% (inactive). In the case of `CC(NC(=O)COC(=O)C1CCN(S(=O)(=O)c2ccccc2C(F)(F)F)CC1)c1ccccc1` (configuration not stated), the inhibition was -0.58% (inactive). With `CCCc1ccc(OCC(=O)NNC(=S)NC(=O)c2ccco2)cc1` the inhibition was 10.6% (inactive). `O=C(CN1CCN(c2ccc(O)cc2)CC1)NC1CCCc2ccccc21` (configuration not stated) was tested, and the inhibition was 4.77% (inactive). With `CC(=O)c1ccc(NC(=O)c2ccc3c(Cl)c4c(nc3c2)CCCC4)cc1` the inhibition was -4.67% (inactive). With `COC(=O)Cc1ccc(N(Cc2ccccc2F)S(=O)(=O)c2ccc(Br)cc2)cc1` the inhibition was 18.1% (inactive). For `Cc1ccc(SCCC(=O)OCC(=O)Nc2ncc(Cl)cc2Cl)cc1`, the inhibition was 20.4% (active). In the case of `CC(C)C(=O)Nc1oc(-c2ccccc2)cc1C#N`, the inhibition was 3.99% (inactive). `CCCn1c(C(O)c2cc(OC)ccc2OC)nc2ccccc21` (configuration not stated) was tested, and the inhibition was 6.38% (inactive). With `O=C(O)c1ccccc1-c1ccccc1C(=O)Nc1nccs1` the inhibition was 2.4% (inactive). With `O=C(CN1CCN(CC(=O)Nc2ccc3c(c2)OCO3)CC1)Nc1ccc(F)cc1` the inhibition was -3.14% (inactive). With `O=C1C2N=NN(CC(=O)N3N=C(c4cccc5ccccc45)CC3c3ccccc3)C2C(=O)N1c1ccccc1` (configuration not stated) the inhibition was 6.21% (inactive). With `O=C(CCCn1c(SCC(=O)c2ccc(F)cc2)nc2ccccc2c1=O)NCc1ccco1` the inhibition was 3.6% (inactive). In the case of `CCOC(=O)N1CCN(S(=O)(=O)c2ccc(C(=O)Nc3ccc(F)cc3F)cc2)CC1`, the inhibition was 30.3% (active). `Cc1ccc(COc2ccc(/C=N/NC(=O)CN3CCCCC3)cc2)cc1` was tested, and the inhibition was 16.6% (inactive). `COc1ccc(C2Nc3ccccc3C(=O)N2Cc2ccccc2)cc1Cn1nnc2ccccc21` (configuration not stated) was tested, and the inhibition was 27.9% (active). With `O=C(c1cc(-c2ccccc2O)on1)N1CCCC1` the inhibition was -3.05% (inactive). With `Cc1nc(Nc2ccc(S(=O)(=O)N3CCCC3)cc2)c2nnn(Cc3ccccc3)c2n1` the inhibition was -11% (inactive).
